Measurements taken from ChEMBL document CHEMBL4680121, “Development of (4-methoxyphenyl)-1H-tetrazol-5-amine regioisomers as a new class of selective antitubercular agents” (Eur J Med Chem, 2020).
In brackets after ≈: the same amount, converted by molar mass.

Legend:
Mycobacterium xenopi = test: Antibacterial activity against Mycobacterium xenopi assessed as inhibition of microbial growth incubated for 1 week by MABA method; type: functional; details: 168 h, time 1 weeks
Outline: (§1)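 Microplate Alamar Blue assay using two-fold serial microdilution in Middlebrook 7H9 broth with 10% OADC, compounds 0.125–512 µg/ml from DMSO stocks. Inoculum came from fresh LJ culture, was adjusted to McFarland 1 and diluted 1:20. Plates were incubated 1 week at 37 °C, Alamar blue was added and plates were re-incubated 24 h. MIC was the lowest concentration preventing the blue-to-pink change. Each plate carried growth and sterile controls.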

[1] = system: Mycobacterium scrofulaceum; test: Antibacterial activity against Mycobacterium scrofulaceum assessed as inhibition of microbial growth incubated for 1 week by MABA method; type: functional; details: 168 h, time 1 weeks; outline: as §1
HaCaT [2] = test: Cytotoxicity against human HaCaT cells assessed as reduction in cell viability at 100 uM measured after 72 hrs by MTT assay; type: cell-based
Outline: (§2)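 MTT viability assay on cells grown in DMEM with 10% heat-inactivated FBS, penicillin/streptomycin and 20 mM HEPES at 37 °C/5% CO2. Cells were seeded at 1×10^4 per well and allowed to adhere for 24 h, then the medium was refreshed. Compounds were added at 20–140 μM for 72 h at 37 °C, followed by MTT (0.5 mg/mL in serum-free medium) for 4 h. Untreated cells served as control. IC50 is the concentration giving 50% growth inhibition versus control.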

Staphylococcus aureus [3] = test: Antibacterial activity against Staphylococcus aureus ATCC 6538 assessed as bacterial growth inhibition measured after 18 hrs by two-fold serial microdilution method; type: functional
Outline: (§3)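 Two-fold serial broth microdilution in MH II medium following modified CLSI procedures. Compounds were dissolved in DMSO and diluted in medium to at most 1% solvent, tested from 0.03125 to 512 μg/ml. Final inoculum 10^6 CFU/ml. MIC was taken as the lowest concentration with no visible growth after 18 h at 35 °C.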

[4] = system: Mycobacterium intracellulare; test: Antimycobacterial activity against Mycobacterium intracellulare assessed as inhibition of microbial growth incubated for 1 week by MABA method; type: functional; details: 168 h, time 1 weeks; outline: as §1
[5] = system: Mycobacterium tuberculosis; test: Antitubercular activity against Mycobacterium tuberculosis Spec.192 assessed as inhibition of microbial growth incubated for 1 week by MABA method; type: functional; details: Mycobacterium tuberculosis, 192, 168 h; time 1 weeks
Outline: (§4)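 Microplate Alamar Blue assay in Middlebrook 7H9 broth with 10% OADC. Inoculum from fresh LJ culture was adjusted to McFarland 1 and diluted 1:20. DMSO stocks were two-fold serially diluted to final 0.125–512 µg/ml, with growth and sterile controls. Plates ran 1 week at 37 °C, then Alamar blue was added for 24 h. MIC is the lowest concentration preventing the blue-to-pink change.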

[6] = system: Mycobacterium tuberculosis; test: Antitubercular activity against Mycobacterium tuberculosis H37Rv ATCC 25618 assessed as inhibition of microbial growth incubated for 1 week by MABA method; type: functional; details: H37Rv ATCC 25618, 168 h, time 1 weeks; outline: as §4
HaCaT [7] = test: Cytotoxicity against human HaCaT cells assessed as reduction in cell viability measured after 72 hrs by MTT assay; type: cell-based; outline: as §2
Klebsiella pneumoniae = test: Antibacterial activity against Klebsiella pneumoniae ATCC 10031 assessed as bacterial growth inhibition measured after 18 hrs by two-fold serial microdilution method; type: functional; outline: as §3
Pseudomonas aeruginosa [8] = test: Antibacterial activity against Pseudomonas aeruginosa PAO1 assessed as bacterial growth inhibition measured after 18 hrs by two-fold serial microdilution method; type: functional; outline: as §3
[9] = system: Staphylococcus epidermidis; test: Antibacterial activity against Staphylococcus epidermidis ATCC 35984/RP62A assessed as bacterial growth inhibition measured after 18 hrs by two-fold serial microdilution method; type: functional; outline: as §3
V79 [10] = test: Cytotoxicity against Chinese Hamster V79 cells assessed as reduction in cell viability at 100 uM measured after 72 hrs by MTT assay; type: cell-based, Cricetulus griseus; details: v79, 72 h; outline: as §2
Proteus vulgaris = test: Antibacterial activity against Proteus vulgaris NCTC 4635 assessed as bacterial growth inhibition measured after 18 hrs by two-fold serial microdilution method; type: functional; outline: as §3
[11] = system: Staphylococcus epidermidis; test: Antibacterial activity against Staphylococcus epidermidis ATCC 1457 assessed as bacterial growth inhibition measured after 18 hrs by two-fold serial microdilution method; type: functional; outline: as §3
Mycobacterium kansasii = test: Antibacterial activity against Mycobacterium kansasii assessed as inhibition of microbial growth incubated for 1 week by MABA method; type: functional; details: 168 h, time 1 weeks; outline: as §1
Staphylococcus aureus [12] = test: Antibacterial activity against Staphylococcus aureus NCTC 4163 assessed as bacterial growth inhibition measured after 18 hrs by two-fold serial microdilution method; type: functional; outline: as §3
Mycobacterium avium = test: Antimycobacterial activity against Mycobacterium avium assessed as inhibition of microbial growth incubated for 1 week by MABA method; type: functional; details: 168 h, time 1 weeks; outline: as §4
Pseudomonas aeruginosa [13] = test: Antibacterial activity against Pseudomonas aeruginosa NCTC 6749 assessed as bacterial growth inhibition measured after 18 hrs by two-fold serial microdilution method; type: functional; outline: as §3
[14] = system: Mycobacterium scrofulaceum; test: Potency index, ratio of isoniazid MIC to test compound MIC for antibacterial activity against Mycobacterium scrofulaceum assessed as inhibition of microbial growth incubated for 1 week by MABA method; type: functional; details: time 1 weeks
[15] = system: Staphylococcus epidermidis; test: Antibacterial activity against Staphylococcus epidermidis ATCC 12228 assessed as bacterial growth inhibition measured after 18 hrs by two-fold serial microdilution method; type: functional; outline: as §3
Escherichia coli = test: Antibacterial activity against Escherichia coli ATCC 25922 assessed as bacterial growth inhibition measured after 18 hrs by two-fold serial microdilution method; type: functional; outline: as §3
V79 [16] = test: Cytotoxicity against Chinese Hamster V79 cells assessed as reduction in cell viability measured after 72 hrs by MTT assay; type: cell-based; details: Cricetulus griseus, V79, 72 h; outline: as §2
[17] = system: Mycolicibacterium fortuitum; test: Antibacterial activity against Mycobacterium fortuitum assessed as inhibition of microbial growth incubated for 1 week by MABA method; type: functional; details: 168 h, time 1 weeks; outline: as §1

For `COc1ccc(Nc2nnnn2-c2ccc(Cl)cc2)cc1`, the MIC (Mycobacterium xenopi) was 128 µg/mL, the MIC [1] was 16 µg/mL and the Activity (HaCaT [2]) was “Non-Toxic”. For the same molecule, the MIC (Staphylococcus aureus [3]) was over 256 µg/mL, the MIC [4] was 128 µg/mL and the MIC [5] was 8 µg/mL. It also gave an MIC [6] of 8 µg/mL, an IC50 (HaCaT [7]) of 102 µM and an MIC (Klebsiella pneumoniae) of over 256 µg/mL. For the same molecule, the MIC (Pseudomonas aeruginosa [8]) was over 256 µg/mL, the MIC [9] was 256 µg/mL (≈ 848 µM) and the Activity (V79 [10]) was “Non-Toxic”. The MIC (Proteus vulgaris) was over 256 µg/mL, the MIC [11] was over 256 µg/mL and the MIC (Mycobacterium kansasii) was 512 µg/mL. The MIC (Staphylococcus aureus [12]) was 256 µg/mL (≈ 848 µM), the MIC (Mycobacterium avium) was 256 µg/mL and the MIC (Pseudomonas aeruginosa [13]) was over 256 µg/mL. It also gave a Ratio [14] of 4, an MIC [15] of 256 µg/mL (≈ 848 µM) and an MIC (Escherichia coli) of over 256 µg/mL. For the same molecule, the IC50 (V79 [16]) was 115 µM and the MIC [17] was over 512 µg/mL.
